Laboratory results from ChEMBL document CHEMBL3804761, “Synthesis of a stable and orally bioavailable englerin analogue” (Bioorg Med Chem Lett, 2016).

Columns and labels:
Type in all cases: functional
NCI-H226 = experiment: Growth inhibition of human NCI-H226 cells assessed as cell growth at 10 uM incubated for 48 hrs by sulforhodamine B assay relative to control; details: NCI-H226, 48 h, read-out: Activity
Procedure, shortened: (§1)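 Run in the standard NCI 60-cell-line screen. Cells were exposed to drug for two days, and the read-out was sulforhodamine B staining. Compound was tested at a single final concentration of 10 µM in every line, and results are reported as growth percent.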

HT-29 = experiment: Growth inhibition of human HT-29 cells incubated for 48 hrs by sulforhodamine B assay; details: HT-29, 48 h
Procedure, shortened: (§2)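 NCI 60-cell-line panel, standard protocol. Cells exposed to compound for two days, growth read by sulforhodamine B staining. Tested at five 10-fold dilutions, top concentration 100 µM, to give dose-response curves.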

[1] = Growth inhibition of human OVCAR8 cells incubated for 48 hrs by sulforhodamine B assay; details: OVCAR-8, 48 h; procedure, shortened: as §2
[2] = Growth inhibition of human OVCAR3 cells assessed as cell growth at 10 uM incubated for 48 hrs by sulforhodamine B assay relative to control; details: OVCAR-3, 48 h, read-out: Activity; procedure, shortened: as §1
[3] = Growth inhibition of human Caki1 cells assessed as cell growth at 10 uM incubated for 48 hrs by sulforhodamine B assay relative to control; details: CAKI-1, 48 h, read-out: Activity; procedure, shortened: as §1
NCI-H322M = experiment: Growth inhibition of human NCI-H322M cells assessed as cell growth at 10 uM incubated for 48 hrs by sulforhodamine B assay relative to control; details: read-out: Activity; procedure, shortened: as §1
[4] = Growth inhibition of human BT549 cells assessed as cell growth at 10 uM incubated for 48 hrs by sulforhodamine B assay relative to control; details: BT-549, 48 h, read-out: Activity; procedure, shortened: as §1
[5] = Growth inhibition of human Caki1 cells incubated for 48 hrs by sulforhodamine B assay; details: CAKI-1, 48 h; procedure, shortened: as §2
MDA-MB-231 = experiment: Growth inhibition of human MDA-MB-231 cells incubated for 48 hrs by sulforhodamine B assay; details: MDA-MB-231, 48 h; procedure, shortened: as §2
A549 [6] = experiment: Growth inhibition of human A549/ATCC cells incubated for 48 hrs by sulforhodamine B assay; details: A549, 48 h; procedure, shortened: as §2
[7] = Growth inhibition of human TK10 cells incubated for 48 hrs by sulforhodamine B assay; details: TK-10, 48 h
Procedure, shortened: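 Tested in the standard NCI 60-cell-line protocol with two-day drug exposure and a sulforhodamine B endpoint. Compounds were first screened at a single final concentration of 10 µM, reported as growth percent. They were then run as five 10-fold dilutions starting from a high concentration of 100 µM to give dose-response curves.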

MDA-MB-435 = experiment: Growth inhibition of human MDA-MB-435 cells incubated for 48 hrs by sulforhodamine B assay; details: MDA-MB-435, 48 h; procedure, shortened: as §2
[8] = Growth inhibition of human HOP62 cells incubated for 48 hrs by sulforhodamine B assay; details: HOP-62, 48 h; procedure, shortened: as §2
[9] = Growth inhibition of human SF539 cells incubated for 48 hrs by sulforhodamine B assay; details: SF-539, 48 h; procedure, shortened: as §2
[10] = Growth inhibition of human OVCAR4 cells assessed as cell growth at 10 uM incubated for 48 hrs by sulforhodamine B assay relative to control; details: OVCAR-4, 48 h, read-out: Activity; procedure, shortened: as §1
[11] = Growth inhibition of human HCT15 cells incubated for 48 hrs by sulforhodamine B assay; details: HCT-15, 48 h; procedure, shortened: as §2
Malme-3M = experiment: Growth inhibition of human MALME-3M cells incubated for 48 hrs by sulforhodamine B assay; procedure, shortened: as §2
[12] = Growth inhibition of human Hs 578T cells incubated for 48 hrs by sulforhodamine B assay
NCI-H522 = experiment: Growth inhibition of human NCI-H522 cells incubated for 48 hrs by sulforhodamine B assay; details: NCI-H522, 48 h; procedure, shortened: as §2
K562 = experiment: Growth inhibition of human K562 cells incubated for 48 hrs by sulforhodamine B assay; details: K562, 48 h; procedure, shortened: as §2
[13] = Growth inhibition of human DU145 cells assessed as cell growth at 10 uM incubated for 48 hrs by sulforhodamine B assay relative to control; details: DU-145, 48 h, read-out: Activity; procedure, shortened: as §1
[14] = Growth inhibition of human OVCAR8 cells assessed as cell growth at 10 uM incubated for 48 hrs by sulforhodamine B assay relative to control; details: OVCAR-8, 48 h, read-out: Activity; procedure, shortened: as §1
[15] = Growth inhibition of human PC3 cells incubated for 48 hrs by sulforhodamine B assay; details: PC-3, 48 h; procedure, shortened: as §2
[16] = Growth inhibition of human SKOV3 cells assessed as cell growth at 10 uM incubated for 48 hrs by sulforhodamine B assay relative to control; details: SK-OV-3, 48 h, read-out: Activity; procedure, shortened: as §1
A549 [17] = experiment: Growth inhibition of human A549/ATCC cells assessed as cell growth at 10 uM incubated for 48 hrs by sulforhodamine B assay relative to control; details: A549, 48 h, read-out: Activity; procedure, shortened: as §1
[18] = Growth inhibition of human SF295 cells incubated for 48 hrs by sulforhodamine B assay; details: SF-295, 48 h; procedure, shortened: as §2
[19] = Growth inhibition of human HCT15 cells assessed as cell growth at 10 uM incubated for 48 hrs by sulforhodamine B assay relative to control; details: HCT-15, 48 h, read-out: Activity; procedure, shortened: as §1
[20] = Growth inhibition of human HOP62 cells assessed as cell growth at 10 uM incubated for 48 hrs by sulforhodamine B assay relative to control; details: HOP-62, 48 h, read-out: Activity; procedure, shortened: as §1
CCRF-CEM = experiment: Growth inhibition of human CCRF-CEM cells assessed as cell growth at 10 uM incubated for 48 hrs by sulforhodamine B assay relative to control; details: read-out: Activity
Procedure, shortened: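 Single-dose screen in the NCI 60-cell-line panel at one final concentration of 10 µM. Two-day drug exposure with a sulforhodamine B endpoint. Values are growth percent for each cell line.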

[21] = read-out: pLC50 (the source's name) (converted)

CC(C)[C@@]12C[C@@H](NC(=O)CO)[C@@](C)(O1)[C@@H]1CC[C@@H](C)[C@H]1[C@@H]2OC(=O)c1ccc2ccccc2c1
growth at 10 µM (NCI-H226): 90.2% | GI50 (HT-29): 17.4 µM | LC50 (HT-29): 60.3 µM | TGI (HT-29; read-out: pTGI (converted)): 32.4 µM | GI50 [1]: 6.46 µM | LC50 (concentration killing 50% of cells) [1]: 60.3 µM | TGI ([1]; read-out: pTGI (converted)): 22.4 µM | growth at 10 µM [2]: 98.8% | growth at 10 µM [3]: 52.6% | growth at 10 µM (NCI-H322M): 89.5% | growth at 10 µM [4]: 70.2% | GI50 [5]: 10 µM | LC50 [5]: 50.1 µM | TGI ([5]; read-out: pTGI (converted)): 22.4 µM | GI50 (MDA-MB-231): 15.1 µM | CC50 (MDA-MB-231; [21]): 67.6 µM | TGI (MDA-MB-231; read-out: pTGI (converted)): 32.4 µM | GI50 (A549 [6]): 14.8 µM | LC50 (A549 [6]): 63.1 µM | TGI (A549 [6]; read-out: pTGI (converted)): 30.2 µM | GI50 [7]: 19.1 µM | CC50 [7, 21]: 60.3 µM | TGI ([7]; read-out: pTGI (converted)): 33.9 µM | GI50 (MDA-MB-435): 17 µM | LC50 (MDA-MB-435): 63.1 µM | TGI (MDA-MB-435; read-out: pTGI (converted)): 32.4 µM | GI50 [8]: 15.1 µM | LC50 [8]: 55 µM | TGI ([8]; read-out: pTGI (converted)): 28.8 µM | GI50 [9]: 15.5 µM | LC50 [9]: 55 µM | TGI ([9]; read-out: pTGI (converted)): 29.5 µM | growth at 10 µM [10]: 82.2% | GI50 [11]: 16.6 µM | LC50 [11]: 61.7 µM | TGI ([11]; read-out: pTGI (converted)): 31.6 µM | GI50 (Malme-3M): 16.2 µM | LC50 (Malme-3M): 69.2 µM | TGI (Malme-3M; read-out: pTGI (converted)): 33.1 µM | GI50 ([12]; read-out: GI50): 2.23 µM | GI50 ([12]; read-out: pGI50 (converted)): 2.24 µM | CC50 [12, 21]: > 100 µM | TGI ([12]; read-out: pTGI (converted)): 8.91 µM | GI50 (NCI-H522): 15.5 µM | LC50 (NCI-H522): 56.2 µM | TGI (NCI-H522; read-out: pTGI (converted)): 29.5 µM | GI50 (K562): 19.5 µM | CC50 (K562; [21]): 95.5 µM | TGI (K562; read-out: pTGI (converted)): 42.7 µM | growth at 10 µM [13]: 98.4% | growth at 10 µM [14]: 51.3% | GI50 [15]: 12 µM | CC50 [15, 21]: 52.5 µM | TGI ([15]; read-out: pTGI (converted)): 25.1 µM | growth at 10 µM [16]: 96.4% | growth at 10 µM (A549 [17]): 81% | GI50 [18]: 16.2 µM | LC50 (concentration causing 50% net cell kill) [18]: 57.5 µM | TGI ([18]; read-out: pTGI (converted)): 30.2 µM | growth at 10 µM [19]: 90.8% | growth at 10 µM [20]: 89.3%

CC(C)[C@@]12C[C@@H](NC(=O)CF)[C@@](C)(O1)[C@@H]1CC[C@@H](C)[C@H]1[C@@H]2OC(=O)/C=C/c1ccccc1
growth at 10 µM (NCI-H226): 84.5% | growth at 10 µM [2]: 115% | growth at 10 µM [3]: 80.9% | growth at 10 µM (NCI-H322M): 97.4% | growth at 10 µM [4]: 111% | growth at 10 µM [10]: 105% | growth at 10 µM (CCRF-CEM): 88.6% | growth at 10 µM [13]: 115% | growth at 10 µM [14]: 107% | growth at 10 µM [16]: 91.3% | growth at 10 µM (A549 [17]): 94.4% | growth at 10 µM [19]: 103% | growth at 10 µM [20]: 90.8%
